Experimental data published in ChEMBL document CHEMBL1122741, “Substituted 5,6-dihydrofuro[3,2-f]-1,2-benzisoxazole-6-carboxylic acids: high-ceiling diuretics with uricosuric activity” (J Med Chem, 1984).
Active and inactive are the calls of the source. The rule behind the calls is not given here.

Columns and labels:
[1] = test system: Canis familiaris; test: ED5(natriuretic potency) is the oral dose(mg/kg) required to produce an excretion of 5 milliequivalents of Na+per kilogram during 0-6 hr in female dogs (Highest dose tested was 30 mg/kg); type: functional, Canis lupus familiaris
How it was run: (§1)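 Female dogs, conscious, one oral dose per dog per experiment. Urine collected and centrifuged; venous plasma drawn at each collection time. Samples assayed for Na+, K+, Cl-, urate and glucose by standard methods. Cumulative Na+ output expressed as mequiv/kg over 6 h, at least two dogs/dose. ED5 read from regression of Na+ excretion against log dose.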

[2] = test system: Mus musculus; test: ED6 (natriuretic potency) is the oral dose(mg/kg) required to produce an excretion of 6 milliequivalents of Na+per kilogram during 0-4 hr in male mice (Highest dose tested was 50 mg/kg); type: functional
How it was run: (§2)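 Male mice, 16-30 g, fed ad libitum beforehand. Compound in 0.2% hydroxypropylmethylcellulose given po at 10 mL/kg, then 0.9% saline po at 3% of body weight. Five mice pooled per metabolism cage, four cages per dose. Combined urine collected 0-4 h and assayed for Na+, K+, Cl-, uric acid as mequiv/kg per cage. ED6 from regression of Na+ against log dose.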

[3] = test system: Rattus norvegicus; test: ED2(natriuretic potency) is the oral dose(mg/kg) required to produce an excretion of 2 milliequivalents of Na+per kilogram during 0-4 hr in female rats (Highest dose tested was 100 mg/kg); Inactive; type: functional, organism-based; design: dose 100 mg/kg
How it was run: (§3)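 Female Sprague-Dawley rats, 175-225 g, on sucrose and water for 18 h, given 5 mg DOCA sc 2 h before dosing. Compound in 0.2% methylcellulose given by gavage at 2 mL/kg, then a 30 mL/kg load of 0.34% NaCl/0.69% KCl. Individual metabolism cages, urine collected 0-4 h for Na+, K+, Cl-. Two-stage two-dose screen at 2 rats/dose, then at least four doses at 4 rats/dose. ED2 taken from regression of Na+ excretion against log dose.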

[4] = test system: Rattus norvegicus; test: ED2(natriuretic potency) is the oral dose(mg/kg) required to produce an excretion of 2 milliequivalents of Na+per kilogram during 0-4 hr in female rats (Highest dose tested was 100 mg/kg); type: functional; how it was run: as §3
[5] = test system: Mus musculus; test: ED6 (natriuretic potency) is the oral dose(mg/kg) required to produce an excretion of 6 milliequivalents of Na+per kilogram during 0-4 hr in male mice (Highest dose tested was 50 mg/kg); Inactive; type: functional, organism-based; design: dose 50 mg/kg; how it was run: as §2
[6] = test system: Canis familiaris; test: ED5(natriuretic potency) is the oral dose(mg/kg) required to produce an excretion of 5 milliequivalents of Na+per kilogram during 0-6 hr in female dogs (Highest dose tested was 30 mg/kg); Inactive; type: functional, organism-based; design: dose 30 mg/kg; conditions: Canis lupus familiaris; how it was run: as §1
[7] = test system: Mus musculus; test: Na+ excretion mequiv /kg in saline-loaded mice administered at a dose 2 […] perorally; type: ADME, organism-based; conditions: in vivo, po
How it was run: (§4)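 Saline-loaded male mice, 16-30 g. Compound po in 0.2% hydroxypropylmethylcellulose at 10 mL/kg, vehicle alone for controls, followed by 0.9% saline po at 3% of body weight. Doses were 0.3-250 mg/kg po. Five mice per metabolism cage, four cages per dose, pooled urine collected for 4 h. Na+ reported as mean ± SEM mequiv/kg; ANOVA with Duncan's test or unpaired t test against control.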

[8] = test system: Canis familiaris; test: Na+ excretion mequiv /kg in 6 conscious female dogs administered perorally during 0-6 hr; type: ADME, organism-based, Canis lupus familiaris; conditions: dog, in vivo, po
How it was run: (§5)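 Conscious female dogs dosed at 3 mg/kg po, except one reference at 10 mg/kg, one dose per dog. Urine collected to 6 h and centrifuged; heparinized venous plasma taken at each collection. Na+ and urate measured by standard methods, mean ± SEM over 0-6 h. Compared with vehicle by ANOVA/Duncan's test or unpaired t test.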

[9] = test system: Mus musculus; test: Na+ excretion mequiv /kg in saline-loaded mice administered at a dose 10 […] perorally; type: ADME, organism-based; conditions: in vivo, po; how it was run: as §4
[10] = urate excreted in 4 Cebus monkey''s during 0-6 hr; type: ADME; conditions: in vivo
How it was run: (§6)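 Male and female Cebus monkeys, 4-6 per group, fasted for 6 h after dosing, water ad libitum. 20 mg/kg in 0.2% hydroxypropylmethylcellulose at 1.0 mL/kg by nasogastric tube, then water load of 5% body weight. Urine collected in metabolism pans at 2, 6 and 24 h and assayed for uric acid. Urate in mg/kg over 0-6 h, mean ± SEM.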

[11] = test system: Mus musculus; test: Na+ excretion mequiv /kg in saline-loaded mice administered at a dose 50 […] perorally; type: ADME, organism-based; conditions: in vivo, po; how it was run: as §4
[12] = organism: Canis familiaris; test: urate excreted in female dogs during 0-6 hr; type: ADME, organism-based, Canis lupus familiaris; conditions: dog, in vivo; how it was run: as §5
[13] = urate excreted in 6 Cebus monkey''s during 0-6 hr; type: ADME; conditions: in vivo; how it was run: as §6
[14] = test system: Canis familiaris; test: Na+ excretion mequiv /kg in conscious female dogs administered perorally during 0-6 hr; type: ADME, organism-based, Canis lupus familiaris; conditions: dog, in vivo, po; how it was run: as §5
[15] = Urate excreted in 6 Cebus monkey''s during 0-6 hr; type: ADME; conditions: in vivo; how it was run: as §6
[16] = organism: Canis familiaris; test: Urate excreted in female dogs during 0-6 hr; type: ADME, organism-based, Canis lupus familiaris; conditions: dog, in vivo; how it was run: as §5
[17] = test system: Mus musculus; test: Na+ excretion mequiv[…] in saline-loaded mice administered at a dose 10 […] perorally; type: ADME, organism-based; conditions: in vivo, po; how it was run: as §4
[18] = test system: Mus musculus; test: Na+ excretion mequiv[…] in saline-loaded mice administered at a dose 10 […] perorally* -significantly different from control(p<0.05) and Duncan's test; type: ADME, organism-based; conditions: in vivo, po; how it was run: as §4
[19] = test system: Mus musculus; test: Na+ excretion mequiv/kg in saline-loaded mice administered at a dose 2 […] perorally; type: ADME, organism-based; conditions: in vivo, po; how it was run: as §4
[20] = test system: Mus musculus; test: Na+ excretion mequiv/kg in saline-loaded mice administered at a dose 30 […] perorally; type: ADME, organism-based; conditions: in vivo, po; how it was run: as §4
[21] = test system: Mus musculus; test: Na+ excretion mequiv/kg in saline-loaded mice administered at a dose 3 […] perorally; type: ADME, organism-based; conditions: in vivo, po; how it was run: as §4
[22] = test system: Mus musculus; test: Na+ excretion mequiv/kg in 4 saline-loaded mice administered at a dose 50 […] perorally; type: ADME, organism-based; conditions: in vivo, po; how it was run: as §4
[23] = test system: Mus musculus; test: Na+ excretion mequiv/kg in saline-loaded mice administered at a dose 10 […] perorally; type: ADME, organism-based; conditions: in vivo, po; how it was run: as §4
[24] = test system: Canis familiaris; test: Na+ excretion mequiv/kg in 4 conscious female dogs administered perorally during 0-6 hr; type: ADME, organism-based, Canis lupus familiaris; conditions: dog, in vivo, po; how it was run: as §5
[25] = organism: Canis familiaris; test: urate excreted in 4 female dogs during 0-6 hr; type: ADME, organism-based, Canis lupus familiaris; conditions: dog, in vivo; how it was run: as §5

## OCC1Cc2cc3c(-c4ccccc4F)noc3c(Cl)c2O1 (configuration not stated)
[1]
  ED5: 21 mg/kg
[2]
  ED6: 30 mg/kg
[3]
  ED2: inactive

## O=C(O)C1Cc2cc3c(-c4ccc(O)cc4)noc3c(Cl)c2O1 (configuration not stated)
[4]
  ED2: 190 mg/kg
[5]
  ED6: inactive

## O=C(O)C1Cc2cc3c(-c4ccccc4F)noc3c(Br)c2O1 (configuration not stated)
[4]
  ED2: 117.5 mg/kg
[2]
  ED6: 9.9 mg/kg

## CC(C)Cc1noc2c(Cl)c3c(cc12)CC(C(=O)O)O3 (configuration not stated)
[4]
  ED2: 0.23 mg/kg
[6]
  ED5: inactive
[2]
  ED6: 0.47 mg/kg

## CCOC(=O)C1Cc2cc3c(-c4ccccc4F)noc3c(Cl)c2O1 (configuration not stated)
[5]
  ED6: inactive
[3]
  ED2: inactive

## N#CC1Cc2cc3c(-c4ccccc4F)noc3c(Cl)c2O1 (configuration not stated)
[5]
  ED6: inactive
[3]
  ED2: inactive

## O=C(O)C1Cc2cc3c(-c4ccccc4F)noc3c(Cl)c2O1 (stereo in doubt; 15k)
[7]
  Na+ excretion: 4.2 m equiv kg-1
[4]
  ED2: 40 mg/kg
[8]
  Na+ excretion: 8.18 m equiv kg-1
[1]; 30 mg/kg
  ED5: 0.6 mg/kg
[9]
  Na+ excretion: 8.2 m equiv kg-1
[10]
  Excretion: 7.08 mg/kg
[11]
  Na+ excretion: 11.9 m equiv kg-1
[12]
  Excretion: 0.82 mg/kg
[2]; 50 mg/kg
  ED6: 4.2 mg/kg

## O=C(O)C1Cc2cc3c(-c4ccccc4F)noc3c(Cl)c2O1 (stereo in doubt; 29)
[7]
  Na+ excretion: 5.5 m equiv kg-1
[13]
  Excretion: 8.34 mg/kg
[1]; 30 mg/kg
  ED5: 0.71 mg/kg
[9]
  Na+ excretion: 8.1 m equiv kg-1
[11]
  Na+ excretion: 13.2 m equiv kg-1
[12]
  Excretion: 1.32 mg/kg
[2]; 50 mg/kg
  ED6: 2.95 mg/kg
[14]
  Na+ excretion: 7.6 m equiv kg-1

## O=C(O)C1Cc2cc3c(-c4ccccc4F)noc3c(Cl)c2O1 (stereo in doubt; 30) [listing 1 of 2 here]
[7]
  Na+ excretion: 2.8 m equiv kg-1
[15]
  Excretion: 8.32 mg/kg
[9]
  Na+ excretion: 3.2 m equiv kg-1
[16]
  Excretion: 1.25 mg/kg
[11]
  Na+ excretion: 3.5 m equiv kg-1
[14]
  Na+ excretion: 0.62 m equiv kg-1

## O=C(O)C1Cc2cc3c(-c4ccccc4F)noc3c(Cl)c2O1 (stereo in doubt; 30) [listing 2 of 2 here]
[6]
  ED5: inactive
[5]
  ED6: inactive

## C=C(CC)C(=O)c1ccc(OCC(=O)O)c(Cl)c1Cl [ETHACRYNIC ACID]
[17]
  Na+ excretion: 3.2 mequiv/kg
[18]
  Na+ excretion: 5.9 mequiv/kg
[19]
  Na+ excretion: 2.9 mequiv/kg

## NS(=O)(=O)c1cc(C(=O)O)c(NCc2ccco2)cc1Cl [FUROSEMIDE]
[7]
  Na+ excretion: 3.7 m equiv kg-1
[4]
  ED2: 9.5 mg/kg
[1]
  ED5: 3.5 mg/kg
[9]
  Na+ excretion: 7.9 m equiv kg-1
[10]
  Excretion: 4.03 mg/kg
[11]
  Na+ excretion: 11.5 m equiv kg-1
[12]
  Excretion: 0.7 mg/kg
[2]
  ED6: 5 mg/kg
[14]
  Na+ excretion: 5.23 m equiv kg-1

## NS(=O)(=O)c1cc2c(cc1Cl)NCNS2(=O)=O [HYDROCHLOROTHIAZIDE]
[20]
  Na+ excretion: 6.7 m equiv kg-1
[21]
  Na+ excretion: 4.5 m equiv kg-1

## CC1(c2ccccc2)Cc2cc(OCC(=O)O)c(Cl)c(Cl)c2C1=O (configuration not stated) [INDACRINONE]
[4]
  ED2: 5.2 mg/kg
[1]
  ED5: 7.64 mg/kg
[22]
  Na+ excretion: 12.6 m equiv kg-1
[19]
  Na+ excretion: 4 m equiv kg-1
[10]
  Excretion: 9.53 mg/kg
[2]
  ED6: 4.4 mg/kg
[23]
  Na+ excretion: 8 m equiv kg-1
[24]
  Na+ excretion: 1.44 m equiv kg-1
[25]
  Excretion: 0.71 mg/kg
